Measurements: ChEMBL document CHEMBL3044991, “Synthesis and biological activity of 4-(4,6-disubstituted-pyrimidin-2-yloxy)phenoxy acetates” (2010)

Key:
Type in all cases: functional
Conditions in all cases: read-out: GI
[1] = tested on: Digitaria sanguinalis; experiment: Herbicidal activity against Digitaria sanguinalis (hairy crabgrass) assessed as root growth inhibition at 100 mg/L applied to germinated seeds measured after 65 hr at 28 degC
In short: (§1)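 Compounds dissolved in DMF with Tween 20 and diluted in distilled water to an emulsion. Germinated seeds, usually 15 per plate, were placed on two filter papers wetted with test solution in a Petri dish. Plates were kept in the dark for 65 h at 28 (±1) ºC. Root lengths of 10 seeds per plate were measured and averaged. Blank was emulsion without compound; quizalofop-P-ethyl served as control.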

[2] = tested on: Digitaria sanguinalis; experiment: Herbicidal activity against Digitaria sanguinalis (hairy crabgrass) assessed as root growth inhibition at 10 mg/L applied to germinated seeds measured after 65 hr at 28 degC; in short: as §1
[3] = tested on: Brassica napus; experiment: Herbicidal activity against Brassica napus (oilseed rape) assessed as root growth inhibition at 100 mg/L applied to germinated seeds measured after 65 hr at 28 degC; in short: as §1
[4] = tested on: Digitaria sanguinalis; experiment: Herbicidal activity against Digitaria sanguinalis (hairy crabgrass) assessed as root growth inhibition at 50 mg/L applied to germinated seeds measured after 65 hr at 28 degC; in short: as §1
[5] = tested on: Brassica napus; experiment: Herbicidal activity against Brassica napus (oilseed rape) assessed as root growth inhibition at 50 mg/L applied to germinated seeds measured after 65 hr at 28 degC; in short: as §1
[6] = tested on: Brassica napus; experiment: Herbicidal activity against Brassica napus (oilseed rape) assessed as root growth inhibition at 10 mg/L applied to germinated seeds measured after 65 hr at 28 degC; in short: as §1

`COC(=O)COc1ccc(Oc2nc(OC)cc(OC)n2)cc1` gave an inhibition of growth at 100 µg/mL [1] of 100%, an inhibition of growth at 10 µg/mL [2] of 42.8% and an inhibition of growth at 100 µg/mL [3] of 39.8%. The inhibition of growth at 50 µg/mL [4] was 98.5%, the inhibition of growth at 50 µg/mL [5] was 34.4% and the inhibition of growth at 10 µg/mL [6] was 22.9%.
Work on `CCOC(=O)COc1ccc(Oc2nc(OC)cc(OC)n2)cc1` yielded an inhibition of growth at 100 µg/mL [1] of 100%, an inhibition of growth at 10 µg/mL [2] of 39.9% and an inhibition of growth at 100 µg/mL [3] of 41.1%. It also gave an inhibition of growth at 50 µg/mL [4] of 96.2%, an inhibition of growth at 50 µg/mL [5] of 31% and an inhibition of growth at 10 µg/mL [6] of 13.4%.
`CCCOC(=O)COc1ccc(Oc2nc(OC)cc(OC)n2)cc1` was tested, and the inhibition of growth at 100 µg/mL [1] was 100%, the inhibition of growth at 10 µg/mL [2] was 32.5% and the inhibition of growth at 100 µg/mL [3] was 15.9%. For the same compound, the inhibition of growth at 50 µg/mL [4] was 95.2%, the inhibition of growth at 50 µg/mL [5] was 13.1% and the inhibition of growth at 10 µg/mL [6] was 10.1%.
Work on `COc1cc(OC)nc(Oc2ccc(OCC(=O)OC(C)C)cc2)n1` yielded an inhibition of growth at 100 µg/mL [1] of 100%, an inhibition of growth at 10 µg/mL [2] of 32.7% and an inhibition of growth at 100 µg/mL [3] of 25.1%. For the same compound, the inhibition of growth at 50 µg/mL [4] was 96.5%, the inhibition of growth at 50 µg/mL [5] was 21% and the inhibition of growth at 10 µg/mL [6] was 14.6%.
`CCCCOC(=O)COc1ccc(Oc2nc(OC)cc(OC)n2)cc1` showed an inhibition of growth at 100 µg/mL [1] of 100%, an inhibition of growth at 10 µg/mL [2] of 41.8% and an inhibition of growth at 100 µg/mL [3] of 28.3%. The inhibition of growth at 50 µg/mL [4] was 96.9%, the inhibition of growth at 50 µg/mL [5] was 13.4% and the inhibition of growth at 10 µg/mL [6] was 9.5%.
`COC(=O)COc1ccc(Oc2nc(C)cc(C)n2)cc1` showed an inhibition of growth at 100 µg/mL [1] of 100%, an inhibition of growth at 10 µg/mL [2] of 44.7% and an inhibition of growth at 100 µg/mL [3] of 44.7%. For the same compound, the inhibition of growth at 50 µg/mL [4] was 97.3%, the inhibition of growth at 50 µg/mL [5] was 26.7% and the inhibition of growth at 10 µg/mL [6] was 11.9%.
With `CCOC(=O)COc1ccc(Oc2nc(C)cc(C)n2)cc1` the inhibition of growth at 100 µg/mL [1] was 100%, the inhibition of growth at 10 µg/mL [2] was 38.5% and the inhibition of growth at 100 µg/mL [3] was 58.4%. It also gave an inhibition of growth at 50 µg/mL [4] of 98.4%, an inhibition of growth at 50 µg/mL [5] of 32.7% and an inhibition of growth at 10 µg/mL [6] of 14.2%.
In the case of `CCCOC(=O)COc1ccc(Oc2nc(C)cc(C)n2)cc1`, the inhibition of growth at 100 µg/mL [1] is reported as 100%, the inhibition of growth at 10 µg/mL [2] is reported as 36.9% and the inhibition of growth at 100 µg/mL [3] is reported as 54.5%. The inhibition of growth at 50 µg/mL [4] was 97.5%, the inhibition of growth at 50 µg/mL [5] was 33.9% and the inhibition of growth at 10 µg/mL [6] was 12.1%.
For `Cc1cc(C)nc(Oc2ccc(OCC(=O)OC(C)C)cc2)n1`, the inhibition of growth at 100 µg/mL [1] was 100%, the inhibition of growth at 10 µg/mL [2] was 35% and the inhibition of growth at 100 µg/mL [3] was 26.4%. It also gave an inhibition of growth at 50 µg/mL [4] of 95.1%, an inhibition of growth at 50 µg/mL [5] of 14.3% and an inhibition of growth at 10 µg/mL [6] of 9.2%.
In the case of `CCCCOC(=O)COc1ccc(Oc2nc(C)cc(C)n2)cc1`, the inhibition of growth at 100 µg/mL [1] is reported as 100%, the inhibition of growth at 10 µg/mL [2] is reported as 42.6% and the inhibition of growth at 100 µg/mL [3] is reported as 50.2%. It also gave an inhibition of growth at 50 µg/mL [4] of 97.6%, an inhibition of growth at 50 µg/mL [5] of 34.2% and an inhibition of growth at 10 µg/mL [6] of 21.5%.
For `CCOC(=O)[C@@H](C)Oc1ccc(Oc2cnc3cc(Cl)ccc3n2)cc1` [QUIZALOFOP-P-ETHYL], the inhibition of growth at 100 µg/mL [1] was 100%, the inhibition of growth at 10 µg/mL [2] was 63.5% and the inhibition of growth at 100 µg/mL [3] was 51.2%. The inhibition of growth at 50 µg/mL [4] was 95.3%, the inhibition of growth at 50 µg/mL [5] was 39.2% and the inhibition of growth at 10 µg/mL [6] was 33.8%.
